Experimental data reported in ChEMBL document CHEMBL5357066, “Development of Novel Membrane Disrupting Lipoguanidine Compounds Sensitizing Gram-Negative Bacteria to Antibiotics” (ACS Med Chem Lett, 2024).
Each block holds one compound with its values, some of them ahead of it.

Columns and labels:
Pseudomonas aeruginosa [1] = assay: Antibacterial activity against Pseudomonas aeruginosa NCTC 13437 assessed as bacterial growth inhibition incubated for overnight by microbroth dilution method; type: functional
How it was run: (§1)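 Broth microdilution in Tryptic Soy Broth. DMSO stocks were diluted in TSB as 2-fold series. Overnight TSB cultures were back-diluted to OD 0.01 and mixed 1:1 with compound. Incubation was overnight at 37 °C. MIC was the lowest concentration without visible growth (<0.1 OD600). DMSO vehicle was checked at equivalent concentrations.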

Acinetobacter baumannii [2] = assay: Antibacterial activity against Acinetobacter baumannii AYE assessed as bacterial growth inhibition incubated for overnight by microbroth dilution method; type: functional; how it was run: as §1
Acinetobacter baumannii [3] = assay: Antibacterial activity against Acinetobacter baumannii ATCC 17978 assessed as bacterial growth inhibition incubated for overnight by microbroth dilution method; type: functional; how it was run: as §1
Pseudomonas aeruginosa [4] = assay: Antibacterial activity against Pseudomonas aeruginosa PAO1 assessed as bacterial growth inhibition incubated for overnight by microbroth dilution method; type: functional; how it was run: as §1
Escherichia coli [5] = assay: Antibacterial activity against Escherichia coli NCTC 12923 assessed as bacterial growth inhibition incubated for overnight by microbroth dilution method; type: functional; how it was run: as §1
Klebsiella pneumoniae [6] = assay: Synergistic antibacterial activity against Klebsiella pneumoniae NCTC 13368 assessed as rifampicin MIC at <=0.25 times MIC incubated for overnight by microbroth dilution checkerboard assay; type: functional
How it was run: (§2)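 Checkerboard microdilution under MIC conditions (TSB, overnight, 37 °C). Two-fold series of each agent were combined on one plate before bacteria were added, and single-agent MICs were measured on the same plate. FIC = sum of combination MIC/alone MIC for each agent, taken from the most synergistic well. Three independent repeats, mean ± SD. ≤0.5 was taken as strong synergy and 0.5–<1 as weak.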

Klebsiella pneumoniae [7] = assay: Synergistic antibacterial activity against […] Klebsiella pneumoniae M6 assessed as rifampicin MIC at <=0.25 times MIC incubated for overnight by microbroth dilution checkerboard assay; type: functional
How it was run: (§3)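 Checkerboard run under the MIC conditions (TSB, overnight, 37 °C). Antibiotic and lipoguanidine 2-fold series were combined on one plate before bacteria were added. Growth/no-growth was scored as for the MIC (<0.1 OD600). Single-agent MICs were measured on the same plates. Three independent repeats were done.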

Acinetobacter baumannii [8] = assay: Synergistic antibacterial activity against Acinetobacter baumannii AYE assessed as rifampicin MIC at <=0.25 times MIC incubated for overnight by microbroth dilution checkerboard assay; type: functional; how it was run: as §2
Acinetobacter baumannii [9] = assay: Synergistic antibacterial activity against Acinetobacter baumannii ATCC 17978 assessed as rifampicin MIC at <=0.25 times MIC incubated for overnight by microbroth dilution checkerboard assay; type: functional; how it was run: as §2
Pseudomonas aeruginosa [10] = assay: Synergistic antibacterial activity against Pseudomonas aeruginosa PAO1 assessed as rifampicin MIC at <=0.25 times MIC incubated for overnight by microbroth dilution checkerboard assay; type: functional
How it was run: (§4)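 Checkerboard microdilution in Tryptic Soy Broth, run like the MIC assay. Overnight TSB cultures were back-diluted to OD 0.01 and added 1:1 to the combined two-fold series of both agents, then incubated overnight at 37 °C. Growth/no-growth was called at <0.1 OD600. MICs alone were read on the same plates. FIC index came from the most synergistic well; three independent repeats, mean ± SD.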

Pseudomonas aeruginosa [11] = assay: Synergistic antibacterial activity against Pseudomonas aeruginosa NCTC 13437 assessed as rifampicin MIC at <=0.25 times MIC incubated for overnight by microbroth dilution checkerboard assay; type: functional; how it was run: as §4
Escherichia coli [12] = assay: Synergistic antibacterial activity against Escherichia coli NCTC 12923 assessed as rifampicin MIC at <=0.25 times MIC incubated for overnight by microbroth dilution checkerboard assay; type: functional; how it was run: as §2
Klebsiella pneumoniae [13] = assay: Synergistic antibacterial activity against Klebsiella pneumoniae NCTC 13368 assessed as fold change in rifampicin MIC at <=0.25 times MIC incubated for overnight by microbroth dilution checkerboard assay relative to rifampicin alone; type: functional; how it was run: as §3
Klebsiella pneumoniae [14] = assay: Synergistic antibacterial activity against […] Klebsiella pneumoniae M6 assessed as fold change in rifampicin MIC at <=0.25 times MIC incubated for overnight by microbroth dilution checkerboard assay relative to rifampicin alone; type: functional; how it was run: as §3
Acinetobacter baumannii [15] = assay: Synergistic antibacterial activity against Acinetobacter baumannii AYE assessed as fold change in rifampicin MIC at <=0.25 times MIC incubated for overnight by microbroth dilution checkerboard assay relative to rifampicin alone; type: functional; how it was run: as §2
Acinetobacter baumannii [16] = assay: Synergistic antibacterial activity against Acinetobacter baumannii ATCC 17978 assessed as fold change in rifampicin MIC at <=0.25 times MIC incubated for overnight by microbroth dilution checkerboard assay relative to rifampicin alone; type: functional; how it was run: as §2
Pseudomonas aeruginosa [17] = assay: Synergistic antibacterial activity against Pseudomonas aeruginosa PAO1 assessed as fold change in rifampicin MIC at <=0.25 times MIC incubated for overnight by microbroth dilution checkerboard assay relative to rifampicin alone; type: functional; how it was run: as §4
Pseudomonas aeruginosa [18] = assay: Synergistic antibacterial activity against Pseudomonas aeruginosa NCTC 13437 assessed as fold change in rifampicin MIC at <=0.25 times MIC incubated for overnight by microbroth dilution checkerboard assay relative to rifampicin alone; type: functional; how it was run: as §4
Escherichia coli [19] = assay: Synergistic antibacterial activity against Escherichia coli NCTC 12923 assessed as fold change in rifampicin MIC at <=0.25 times MIC incubated for overnight by microbroth dilution checkerboard assay relative to rifampicin alone; type: functional; how it was run: as §2
Klebsiella pneumoniae [20] = assay: Antibacterial activity against Klebsiella pneumoniae M6 assessed as bacterial growth inhibition incubated for overnight by microbroth dilution method
Klebsiella pneumoniae [21] = assay: Antibacterial activity against ESBL Klebsiella pneumoniae NCTC 13368 assessed as bacterial growth inhibition incubated for overnight by microbroth dilution method
Klebsiella pneumoniae [22] = assay: Synergistic antibacterial activity against Klebsiella pneumoniae NCTC 13368 assessed as rifampicin MIC at 30 microg/ml incubated for overnight by microbroth dilution checkerboard assay; type: functional; details: dose 30 µg/ml
Klebsiella pneumoniae [23] = assay: Synergistic antibacterial activity against Klebsiella pneumoniae M6 assessed as rifampicin MIC at 30 microg/ml incubated for overnight by microbroth dilution checkerboard assay; type: functional; details: dose 30 µg/ml
Acinetobacter baumannii [24] = assay: Synergistic antibacterial activity against Acinetobacter baumannii AYE assessed as rifampicin MIC at 30 microg/ml incubated for overnight by microbroth dilution checkerboard assay; type: functional; details: dose 30 µg/ml
Acinetobacter baumannii [25] = assay: Synergistic antibacterial activity against Acinetobacter baumannii ATCC 17978 assessed as rifampicin MIC at 30 microg/ml incubated for overnight by microbroth dilution checkerboard assay; type: functional; details: dose 30 µg/ml
Pseudomonas aeruginosa [26] = assay: Synergistic antibacterial activity against Pseudomonas aeruginosa PAO1 assessed as rifampicin MIC at 30 microg/ml incubated for overnight by microbroth dilution checkerboard assay; type: functional; details: dose 30 µg/ml
How it was run: (§5)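 Fixed-concentration combination MIC in TSB. The first agent was set in a two-fold dilution series (100 µL/well), then 50 µL/well of the second agent at a fixed concentration was added; PMBN was fixed at 30 µg/mL. Bacteria at OD 0.02 (50 µL) went into 150 µL of compounds, overnight at 37 °C. MIC was the lowest concentration without visible growth (<0.1 OD600).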

Pseudomonas aeruginosa [27] = assay: Synergistic antibacterial activity against Pseudomonas aeruginosa NCTC 13437 assessed as rifampicin MIC at 30 microg/ml incubated for overnight by microbroth dilution checkerboard assay; type: functional; details: dose 30 µg/ml; how it was run: as §5
Escherichia coli [28] = assay: Synergistic antibacterial activity against Escherichia coli NCTC 12923 assessed as rifampicin MIC at 30 microg/ml incubated for overnight by microbroth dilution checkerboard assay; type: functional; details: dose 30 µg/ml

SMILES: NCCCCN=C(N)N [AGMATINE]
MIC (Pseudomonas aeruginosa [1]): > 128 µg/mL | MIC (Acinetobacter baumannii [2]): > 128 µg/mL | MIC (Acinetobacter baumannii [3]): > 128 µg/mL | MIC (Pseudomonas aeruginosa [4]): > 128 µg/mL | MIC (Escherichia coli [5]): > 128 µg/mL | MIC (Klebsiella pneumoniae [6]): 32 µg/mL | MIC (Klebsiella pneumoniae [7]): 32 µg/mL | MIC (Acinetobacter baumannii [8]): 16 µg/mL | MIC (Acinetobacter baumannii [9]): 4 µg/mL | MIC (Pseudomonas aeruginosa [10]): 32 µg/mL | MIC (Pseudomonas aeruginosa [11]): 32 µg/mL | MIC (Escherichia coli [12]): 32 µg/mL | fold change (FC) (Klebsiella pneumoniae [13]): 0 | fold change (FC) (Klebsiella pneumoniae [14]): 0 | fold change (FC) (Acinetobacter baumannii [15]): 0 | fold change (FC) (Acinetobacter baumannii [16]): 0 | fold change (FC) (Pseudomonas aeruginosa [17]): 0 | fold change (FC) (Pseudomonas aeruginosa [18]): 0 | fold change (FC) (Escherichia coli [19]): 0 | MIC (Klebsiella pneumoniae [20]): > 128 µg/mL | MIC (Klebsiella pneumoniae [21]): > 128 µg/mL

MIC (Klebsiella pneumoniae [22]): 1 µg/mL | MIC (Klebsiella pneumoniae [23]): 0.5 µg/mL | MIC (Acinetobacter baumannii [24]): 0.25 µg/mL | MIC (Acinetobacter baumannii [25]): ≤ 0.125 µg/mL | MIC (Pseudomonas aeruginosa [26]): ≤ 0.125 µg/mL | MIC (Pseudomonas aeruginosa [27]): ≤ 0.125 µg/mL | MIC (Escherichia coli [28]): ≤ 0.125 µg/mL
SMILES: CC(C)C[C@@H]1NC(=O)[C@@H](Cc2ccccc2)NC(=O)[C@H](CCN)NC(=O)[C@@H](NC(=O)[C@H](CCN)NC(=O)[C@@H](N)[C@@H](C)O)CCNC(=O)[C@H]([C@@H](C)O)NC(=O)[C@@H](CCN)NC(=O)[C@H](CCN)NC1=O
